Screening data as filed in PubChem BioAssay.
This is one part of a sample in which hits are shown more often than they occur.
NALP1 yeast inh – blocks the NALP1 inflammasome reconstituted in yeast; S. cerevisiae NALP1/ASC/caspase-1 growth, X-gal OD620, 72 h; inhibition, % at 10 µM; 280,000 tested, 0.61% active; in the data active means inhibition mostly above about 24%, no sharp cut-off; inactive means mostly below about 32%
L major viab – Leishmania major promastigote growth inhibition; Leishmania major promastigotes, resazurin fluorescence viability; inhibition, % at 10 µM; 200,000 tested, 9% active; AID 1063; in the data active means inhibition above about 50%;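 further: promastigotes grown with compound for 44 hours at 28 °C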
NLRP3 yeast inh – inhibitors of NALP3 inflammasome in yeast; inhibition, % at 10 µM; 330,000 tested, 0.39% active; AID 2825; Yeast reconstituted NLRP3/ASC/caspase-1, beta-gal luminescence, 24 h;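 active means inhibition of 50% or more; inactive means inhibition below 50%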;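 further: plate controls were induced DMSO wells for no effect and uninduced yeast grown without galactose for full effect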
PolyA inhibitor – blocks polyadenylation in yeast reporter cells | S. cerevisiae SKY197-pL101 polyadenylation reporter, beta-gal luminescence; efflux-impaired pdr1/pdr3 knockout yeast; score 100 = 6 SD above DMSO | activity score, % at 12 µM | 300,000 tested, 0.02% active;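 active means lowest replicate activity score at least 50, where 100 means six control SD above control mean; inconclusive means lowest score under 50 but half or more replicates reach 50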;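 further: yeast exposed to compound for 9 h at 30 °C; higher score means more reporter readthrough which indicates perturbed polyadenylation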
T cruzi repl – blocks replication of Trypanosoma cruzi; inhibition, % (no concentration beside the values); T. cruzi beta-gal in NIH3T3, luminescence, 90 h; 300,000 tested, 1.4% active;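 active means mean inhibition across valid replicates above about 55%, limit read from the data; inconclusive means mean below that limit but half or more replicates reach it; inactive means mean below it, under half of replicates reach it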;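 further: signal also drops with host cell toxicity which is not excluded here; 0% = plate median of DMSO wells and 100% = zero luminescence signal; higher percent means less beta-gal luminescence so fewer parasites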
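Assay system: NIH/3T3 host cells with β-galactosidase reporter T. cruzi; input: 5,000 host fibroblasts per well; compound: single 50 nL compound addition per well in DMSO; timing: ≥90 h infection period, 3 h prior cell attachment; measured by: GalScreen β-gal luminescence, detergent lysis, 60 min; evaluation: percent inhibition of parasite-derived β-gal signal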
Calb FLC – C. albicans growth modulation with fluconazole; C. albicans CaCi-2 + fluconazole, Alamar Blue growth, 48 h; growth inhibition, % (concentration not given with the values); 300,000 tested, 0.57% active;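 active means growth inhibition above about 58% in most replicates, limit read from the data, passing the limit was not always enough; inconclusive means exactly half the replicates above a set limit; inactive means most replicates below a set limit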;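 further: all wells also contain fluconazole at 8 µg/ml as a sub-toxic cotreatment; 0% = median of DMSO wells and 100% = median of geldanamycin control wells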
The depositor's hits bear a star; ? = inconclusive; . = no result given.

SMILES | NALP1 yeast inh | L major viab | NLRP3 yeast inh | PolyA inhibitor | T cruzi repl | Calb FLC
CCn1cc(-c2ccccc2)c(C(=O)O)c1-c1ccc(OC)cc1 | . | . | 11 | -11 | -23 | -8
O=C1CN(c2nc(-c3cccs3)nc3sc4c(c23)CCCC4)CCN1 | -8 | 76* | 11 | -4 | 30 | 27
Cc1ccc(NC(=O)C(C)Oc2ccccc2)cc1S(=O)(=O)N1CCCCCC1 (configuration not stated) | . | . | 17 | . | . | .
Cc1ccc(CNC(=O)C2CCCN(c3ncnc4c3nc3n4CCCCC3)C2)cc1 (configuration not stated) | -8 | . | 2 | 2 | 0 | 1
COC(=O)CCCC(=O)NC(C)c1cnn(-c2ccccc2C)c1C (configuration not stated) | 10 | -10 | 4 | 5 | -3 | -31
CCOC(=O)/C(=C\c1ccc(OC(F)F)cc1)C1=Nn2c(nnc2-c2ccc(Cl)cc2)SC1 | 32 | 100* | . | -20 | 39 | ?
C/C(Cn1cnc([N+](=O)[O-])n1)=N\NC(=O)c1ccc(Br)cc1 | 24 | -6 | 20 | 5 | 41 | 0
COC(=O)c1ccc(CN2CCN(Cc3ccc(F)cc3)C(CCO)C2)cc1 (configuration not stated) | -10 | 59* | 4 | 10 | 13 | 0
CN(C)c1nc2ccc(OCCN3CCCCC3)cc2s1 | 11 | 60* | -9 | -4 | 24 | -24
Clc1cccc(Cl)c1OCCCCN1CCCCC1 | 5 | . | 41 | 0 | 18 | -18
Cc1cccc(OCC(=O)Nc2nc3ccc([N+](=O)[O-])cc3s2)c1 | 7 | 7 | 39 | 0 | -6 | ?
Cc1cccc(N(C(=O)CNC(=O)c2ccco2)C(C(=O)NC2CCCCC2)c2cccnc2)c1 (configuration not stated) | 24 | . | 20 | 14 | 8 | 4
COc1cc(C)c(C)cc1S(=O)(=O)N1CCN(Cc2ccc3c(c2)OCO3)CC1 | 19 | 60* | 19 | 9 | -6 | 0
O=C(NCCc1c[nH]c2ccccc12)/C(=C/c1cccnc1)NC(=O)c1ccco1 | 2 | -3 | 9 | 25 | -6 | 0
O=C(NC1CCCC1)C(c1ccc(Cl)cc1)N(Cc1ccc(F)cc1)C(=O)CCl (configuration not stated) | 23 | 100* | -3 | 18 | -9 | -7
Cc1cc(C(=O)CSc2nncs2)c(C)n1Cc1ccco1 | 28 | 6 | 19 | 17 | -8 | 5
COCCOC1CCN(C(=O)c2cc(COc3ccc(F)cc3F)on2)CC1 | 0 | . | 16 | 15 | -2 | -3
O=C(c1ccccc1)N(Cc1cccnc1)C1(C(=O)Nc2ccccc2)CCCCC1 | 9 | 5 | 8 | 3 | -2 | 0
CCOC(=O)COc1ccc2c3c(c(=O)oc2c1)CCCC3 | . | . | 11 | 13 | 4 | 4
CCCN1CCC(N2CCN(c3cccc(C(F)(F)F)c3)CC2)CC1 | 4 | 100* | 20 | -2 | 50 | -12
CCn1ncc(C(=O)Nc2cc(C)on2)c1C | 4 | -4 | 18 | 4 | . | 20
O=Cc1cc(N=Nc2cccc(C(=O)O)c2)ccc1O | 6 | -11 | 38 | -29 | 1 | -20
O=C1CC(C(=O)Nc2ccc(F)cc2)S/C(=N\N=C\c2ccco2)N1 (configuration not stated) | 10 | 8 | -4 | -12 | -20 | 0
Cc1ccc(C2=NNC3(CCOC(C)(C)C3)S2)cc1 (configuration not stated) | -7 | 1 | 4 | -9 | -26 | 95*
O=C(O)CCCCCN1C(=O)/C(=C\c2cn(-c3ccccc3)nc2-c2cccs2)SC1=S | -6 | . | 18 | 1 | 14 | 42
SMILES | NALP1 yeast inh | L major viab | NLRP3 yeast inh | PolyA inhibitor | T cruzi repl | Calb FLC
NS(=O)(=O)c1ccc(N2C(=O)C(=O)/C(=C(/O)c3ccccc3)C2c2ccc(Cl)cc2)cc1 (configuration not stated) | -33 | . | -18 | 16 | 2 | -7
CN(C)c1ccc(C(=O)/C=C/c2ccc(Br)cc2)cc1 | 24 | 90* | 32 | 13 | 6 | 1
Cc1cc(Cl)c(S(=O)(=O)N2CCN(c3cccc(C)c3C)CC2)cc1OCC(N)=O | 2 | 95* | 4 | 31 | 31 | 60
Cc1ccc(C2C3=C(CC(C)(C)CC3=O)OC3=C2C(=O)CC(C)(C)C3)cc1 | 0 | 7 | 13 | 10 | 22 | ?
COc1ccc(NS(=O)(=O)c2cccc(C(=O)NN=C(C)c3ccco3)c2)cc1 | . | . | 7 | . | . | .
N/C(=N\OC(=O)CC1CCCCC1)c1ccc([N+](=O)[O-])cc1 | 10 | -10 | -7 | -6 | 13 | -3
CC(C)(C)/C(Cn1cncn1)=N\OC(=O)Nc1ccc(Cl)cc1 | 29 | 85* | -2 | 11 | 45 | -32
CCC1CCCCN1CCCNC(=O)CSc1nc2nc(C)c(Cc3ccc(C)cc3)c(C)n2n1 (configuration not stated) | 22 | . | 16 | 6 | 15 | -5
COc1ccccc1C1CC(=O)Nc2cc(C)c(C)cc21 (configuration not stated) | -3 | . | 12 | -17 | 19 | 14
CC(=O)NC(c1ccc(C)cc1)c1cc(Cl)c2cccnc2c1O (configuration not stated) | 14 | . | 48 | -25 | 62* | -3
COC(CN(C(=O)CCl)C(C(=O)NC1CCCCC1)c1ccc(Cl)cc1)OC (configuration not stated) | 26 | 81* | 4 | 25 | -13 | 27
O=S(=O)(c1ccccc1)c1nc(-c2cccs2)oc1NCC1CCCO1 (configuration not stated) | 22 | 86* | 19 | 16 | 7 | -5
CC(=O)NC(c1cc(Cl)c2cccnc2c1O)C(C)C (configuration not stated) | . | . | 22 | . | . | .
CC1CCN(CCCCOc2ccc(Br)cc2)CC1 | 12 | 99* | 17 | -3 | -7 | 8
CN(C)CCCN(C(=O)CCOc1ccccc1)c1nc2c(F)cccc2s1 | 52* | 50* | . | -6 | 59* | 8
FC(F)Oc1ccc(NC(=S)N2CCN(Cc3ccccc3)CC2)cc1 | -13 | 80* | -7 | 12 | -6 | 1
CC(C)(C)n1nnnc1C(c1ccc(Cl)cc1)N(Cc1cccnc1)Cc1ccco1 (configuration not stated) | 1 | 100* | 4 | -18 | 39 | 24
O=C(NCC1CCCO1)C(c1cccs1)N(Cc1cccs1)C(=O)c1ccc(-c2ccccc2)[nH]1 (configuration not stated) | 15 | 99* | 4 | 10 | 7 | -3
CCCn1c(NCc2cc(C)ccc2O)nc2ccccc21 | 17 | 77* | 37 | 4 | 0 | 35
